Activity calls are given as the source filed them. The rule behind the calls is not given here.
Columns and labels:
U138-MG [1] = assay: Anticlonogenic activity against human U138MG cells assessed as dose enhancement ratio pretreated for 2 hrs followed by 1 to 8 Gy dose of proton irradiation measured after 10 to 14 days by methylene blue staining based method; assay type: functional
How it was run: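 U-138 MG clonogenic assay: cells were pretreated with 0.001 nM drug, then given 1–8 Gy protons. Colonies of 50 or more cells were counted at 14 days. The ratio compares the combined survival fraction with that expected from each modality given separately.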

U138-MG [2] = assay: Anticlonogenic activity against human U138MG cells assessed as cell survival at 0.001 nM pretreated for 2 hrs followed by 1 to 8 Gy dose of proton irradiation measured after 10 to 14 days by methylene blue staining based method; assay type: functional; conditions: light or radiation study, read-out: Survival
How it was run: (§1)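 U-138 MG cells were exposed to 0.001 nM drug before proton irradiation at 1–8 Gy. Colonies of at least 50 cells were counted 14 days after exposure, and survival fractions and curves were derived.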

U138-MG [3] = assay: Induction of apoptosis in human U138MG cells assessed as dose enhancement ratio at 0.1 nM after 72 hrs in presence of 2 Gy dose of proton irradiation by Annexin V staining based flow cytometry; assay type: functional
How it was run: (§2)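 Flow cytometry of U-138 MG cells 72 h after 0.1 nM drug combined with 2 Gy protons: annexin V for apoptosis, 7-AAD for necrosis. The enhancement ratio was derived against single treatments.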

U138-MG [4] = assay: Anticlonogenic activity against human U138MG cells assessed as decrease in cell survival pretreated for 2 hrs followed by 1 to 8 Gy dose of proton irradiation measured after 10 to 14 days by methylene blue staining based method; assay type: functional; conditions: light or radiation study; how it was run: as §1
U138-MG [5] = assay: Induction of necrosis in human U138MG cells assessed as dose enhancement ratio at 0.1 nM after 72 hrs in presence of 2 Gy dose of proton irradiation by 7-AAD staining based flow cytometry; assay type: functional; how it was run: as §2
U138-MG [6] = assay: Cytotoxicity against human U138MG cells assessed as cell survival at higher doses after 72 hrs by trypan blue dye based assay; assay type: functional
U138-MG [7] = assay: Induction of apoptosis in human U138MG cells at 0.1 nM after 72 hrs in presence of 6 Gy dose of proton irradiation by Annexin V staining based flow cytometry; assay type: functional, cell-based
U138-MG [8] = assay: Induction of apoptosis in human U138MG cells at 0.1 nM after 72 hrs by Annexin V staining based flow cytometry; assay type: functional, cell-based
How it was run: (§3)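 U-138 MG cells were treated with 0.1 nM drug and analysed by flow cytometry at 72 h: annexin V binding for apoptosis and 7-AAD uptake for necrosis.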

U138-MG [9] = assay: Induction of necrosis in human U138MG cells at 0.1 nM after 72 hrs by 7-AAD staining based flow cytometry; assay type: functional, cell-based; how it was run: as §3
U138-MG [10] = assay: Cytotoxicity against human U138MG cells assessed as decrease in cell viability at 0.5 to 1 nM after 72 hrs in presence of 2 Gy dose of proton irradiation by trypan blue dye based assay; assay type: functional
How it was run: (§4)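 U-138 MG cells received the drug at 0.1, 0.5 or 1.0 nM, alone or combined with a 2 Gy proton exposure. Viable cell number was counted at 72 h. The dose enhancement ratio was calculated from combined versus single treatments.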

U138-MG [11] = assay: Anticlonogenic activity against human U138MG cells assessed as decrease in cell survival after 14 days by methylene blue staining based method; assay type: functional; conditions: 336 h
How it was run: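 Clonogenic survival of U-138 MG human glioblastoma cells after drug exposure alone. Colonies of 50 or more cells were counted 14 days after exposure, and survival curves were calculated from the counts.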

U138-MG [12] = assay: Induction of necrosis in human U138MG cells at 0.1 nM after 72 hrs in presence of 6 Gy dose of proton irradiation by 7-AAD staining based flow cytometry; assay type: functional, cell-based
U138-MG [13] = assay: Cytotoxicity against human U138MG cells assessed as cell survival at 0.1 nM after 72 hrs by trypan blue dye based assay; assay type: functional; conditions: read-out: Survival
U138-MG [14] = assay: Cytotoxicity against human U138MG cells assessed as dose enhancement ratio at 0.1 nM after 72 hrs in presence of 2 Gy dose of proton irradiation by trypan blue dye based assay; assay type: functional; how it was run: as §4
U138-MG [15] = assay: Cytotoxicity against human U138MG cells assessed as cell survival at 0.5 nM after 72 hrs by trypan blue dye based assay; assay type: functional; conditions: read-out: Survival
U138-MG [16] = assay: Cytotoxicity against human U138MG cells assessed as decrease in cell viability after 72 hrs by trypan blue dye based assay; assay type: functional

COC(=O)c1cc2c([nH]1)C(=O)C=C1N(C(=O)c3cc4cc(OC)c(OC)c(OC)c4[nH]3)C[C@H]3C[C@]123 [DUOCARMYCIN]
Ratio (U138-MG [1]): 2.17
viability at 1 pM (U138-MG [2]): 54%
Ratio (U138-MG [3]): 2.5
IC50 (U138-MG [4]): 0.443 nM
Ratio (U138-MG [5]): 4
Activity (U138-MG [6]): Active
Activity (U138-MG [7]): inactive
Activity (U138-MG [8]): Active
Activity (U138-MG [9]): Active
Activity (U138-MG [10]): Active
IC50 (U138-MG [11]): 0.0018 nM
Activity (U138-MG [12]): inactive
viability at 0.0001 µM (U138-MG [13]): 65%
Ratio (U138-MG [14]): 1.6
viability at 0.0005 µM (U138-MG [15]): 25%
Activity (U138-MG [16]): Dose-dependent effect
IC50 (U138-MG [16]): 0.4 nM
